Assay results gathered from unrelated publications.
Each line is one published result; the experiments were not run side by side. Converted amounts (≈) assume the structure as drawn.

| SMILES | organism | assay | system | conditions | measurement | result |
| --- | --- | --- | --- | --- | --- | --- |
| CCC(CCCCCCCCCCc1cc(O)cc(O)c1)C(C)C (stereo not drawn) | Streptococcus pneumoniae | microbial growth | – | – | IC50 | 30.2 µM |
| NCCc1ccc(O)cc1 | Cryptosporidium parvum | parasite growth, imaging | HCT-8 | 1 mM, 24 h, intracellular | activity vs control | 94% |
| CC(C)CCCCCCCCCCCCCCCc1cc(O)cc(O)c1 | Klebsiella pneumoniae | microbial growth | ATCC29665 | – | IC50 | > 200 µM |
| COC(=O)c1cc(-c2cccc(NC(=O)Nc3cc(Cl)ccc3Cl)c2)on1 | Klebsiella pneumoniae | microbial growth, broth dilution | BAA1705 | – | MIC | > 64 µg/mL |
| N#Cc1c[nH]c2ccccc12 | Cryptosporidium parvum | parasite growth | HCT-8 | 24 h, intracellular | EC90 | 386 µM |
| COC(=O)c1cc(-c2cccc(NC(=S)Nc3ccc(OC)cc3)c2)on1 | Klebsiella pneumoniae | microbial growth, broth dilution | BAA1705 | – | MIC | > 64 µg/mL |
| Oc1cccc2cccnc12 | Klebsiella pneumoniae | microbial growth, broth dilution | ATCC700603 | – | IC50 | 49.5 µg/mL |
| CC(C)C(C)CCCCCCCCCCCc1cc(O)cc(O)c1 (stereo not drawn) | Klebsiella pneumoniae | microbial growth | ATCC29665 | – | IC50 | > 200 µM |
| COC(=O)c1cc(-c2cccc(NC(=O)Nc3ccccc3F)c2)on1 | Klebsiella pneumoniae | microbial growth, broth dilution | BAA1705 | – | MIC | > 64 µg/mL |
| CCCCCCCCCCCCCCCc1cc(O)cc(O)c1 | Streptococcus pneumoniae | microbial growth | – | – | IC50 | > 200 µM |
| COC(=O)c1cc(-c2cccc(NC(=S)Nc3ccc(C#N)cc3)c2)on1 | Klebsiella pneumoniae | microbial growth, broth dilution | BAA1705 | – | MIC | > 64 µg/mL |
| Cc1c(NN=C(C#N)C2=NC(=O)CS2)c(=O)n(-c2ccccc2)n1C | Klebsiella pneumoniae | microbial killing, broth dilution | – | – | MBC | 2 µg/mL (≈ 5.64 µM) |
